Autophagy HCS: autophagy modulation, high-content screen | actives 0.98% (n = 190,000) | AID 463193 | MEF GFP-LC3 puncta imaging; test concentration mostly 10 µM | calls only at 10 µM (by protocol);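 active means percentage of spot-positive cells more than 3 SD above its plate mean, without a fluorescence outlier flag or 80% toxicity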;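 further: spot-positive cell cutoff set from DMSO-treated cells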
Ins promoter up: MIN6 insulin promoter up-regulation. z-score at 5 µM. MIN6 insulin promoter-GFP reporter, high-content imaging; active compounds read high. actives 0.3% (n = 190,000);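 active means z-score above 3 at 5 µM with at least 500 cells counted in the well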
b-catenin transl: beta-catenin nuclear translocation modulation | HeLa beta-catenin nuclear translocation, immunofluorescence imaging | nuclear translocation activity, % at 5 µM | actives 0.3% (n = 190,000) | AID 1665;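 active means nuclear translocation activity above 50% at 5 µM, with a well cell count of 50 or more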;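 further: per-cell ratio of nuclear to cytoplasmic median beta-catenin stain intensity; plate controls were DMSO negative control for no effect and GSK-3 inhibitor IX positive control for full effect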
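System: HeLa cells, endogenous beta-catenin; compound dosing: 5 µM primary single dose, 0.1% DMSO, 0.02–20 µM confirmation series; incubation: 24 h compound exposure at 37°C, 5% CO2; signal: beta-catenin immunofluorescence imaging with DAPI; evaluation: % activation, nuclear-to-cytoplasmic median beta-catenin signal ratio per cell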
MT stabilizer: microtubule stabilization, imaging screen; HeLa tubulin immunostaining HCS, 24 h; share of cells brighter than vehicle mean+2SD; % tubulin-high responders, % at 10 µM; actives 0.83% (n = 200,000); AID 2205;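 active means plate Z-score above 3 for both tubulin-high and condensed-nucleus cell shares, with cell loss under 80%, at 10 µM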;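 further: anti alpha tubulin signal scored within the nucleus-defined area of each cell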
Tb hexokinase: T. brucei hexokinase 1 inhibition; recombinant TbHK1, G6PDH-coupled NADH A340; inhibition, % at 10 µM; actives 0.11% (n = 220,000); AID 1430;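 active means inhibition of 50% or more in the single-dose primary screen; inactive means inhibition below 50%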
Active calls of the source: *; i = inactive; . = no result shown; + = active, no number. This is a sample that favours compounds with a hit; in the whole collection about 1.9% have one here.

SMILES	Autophagy HCS	Ins promoter up	b-catenin transl	MT stabilizer	Tb hexokinase
Clc1ccc(Cn2ncc3c(NCc4ccco4)ncnc32)c(Cl)c1	i	0.3	.	46*	7
Cc1ccccc1N1C(=O)C2ON(c3ccccc3)C(c3cccnc3)C2C1=O (configuration not stated)	i	0.4	-7	5	0
CCc1ccc(N2C(=O)/C(=C/c3cccs3)N(CC(=O)OC)C2=S)cc1	+	.	.	6	-10
COc1ccc(/C=N/NC(=O)c2ccncc2)cc1Cn1nc([N+](=O)[O-])c(Br)c1C	i	-0.68	2	4	-12
COc1cc(OC)c(NS(=O)(=O)c2ccc(Cl)c(C(=O)OC(C)C(=O)N3CCCC3)c2)cc1Cl (configuration not stated)	i	-0.93	0	4	-10
Cc1ccccc1C(=O)c1cccn1CC(=O)NCCN1CCN(c2cccc(C)c2C)CC1	+	-1.2	2	1	-7
CCCCNc1ccc2c3c(cccc13)C(=O)N(CCCC)C2=O	.	.	0	.	7
CCCCCCOC(=O)C(C#N)c1nc2ccccc2nc1N1CCOCC1 (configuration not stated)	i	-0.06	-2	3	-3
COc1ccc(N2CCc3c(C)nc(SC)nc32)cc1	i	-1.3	-2	17*	-4
COC(=O)c1[nH]c(=O)c2ccccc2c1O	i	.	0	3	-14
Cc1ccc(S(=O)(=O)NCCC(=O)NC2CCCC2)cc1	+	0.18	-1	3	-4
CCCOc1ccccc1C1CC(=O)NC(C)=C1C(=O)OCC(C)C (configuration not stated)	i	0.02	1	2	1
C=CCOC(=O)/C(=C/c1cccnc1)NC(=O)c1ccccc1	.	-0.03	0	.	-7
CCn1c(=O)cc(SCC(=O)NCc2cccnc2)c2ccccc21	i	3	0	2	-11
C#CCCOC(=O)N1C2=NC(C(=O)OC)=C(C(=O)OC)[C@@H]3N(Cc4ccccc4)c4ccccc4[C@]23C[C@H]1C(=O)OC	.	0.08	0	.	-20
CC(=C\c1ccccc1)/C=C1/SC(=S)N(CCC(=O)Nc2ccccn2)C1=O	+	0.02	0	3	-6
COc1ccc(/C=C2\C(=O)N(Cc3ccc(F)cc3)CC(=O)N2Cc2ccccc2)cc1	i	-0.48	0	2	-13
C(=C\c1ccccc1)/CSc1nnc(-c2cnccn2)n1Cc1ccco1	i	.	56*	5	2
COc1ccc(CNCC(O)(c2ccccc2)c2ccc(Cl)cc2)cc1 (configuration not stated)	i	0.38	0	1	15
Cn1c(/C(C#N)=C/c2ccc(-c3ccc(S(N)(=O)=O)cc3)o2)nc2ccccc21	+	.	-2	1	-18
COc1cccc2c3c(c(C)nc12)CCN3c1ccccc1	+	.	0	3	-8
COc1cc(OC)cc(C(=O)N[C@@H](CCSC)c2nc3ccccc3[nH]2)c1	i	0.32	-1	5	-2
Cc1cc(N2CCC(C)CC2)nc(NCc2ccccc2)n1	i	-2.8	-1	13	3
C=CCN1C(=O)C(C)(C)N(C(C)=O)c2ccccc21	i	0.53	-2	3	0
COc1cc(NC(=O)N2CCNC2=O)cc(C(=O)Nc2cccc(C(F)(F)F)c2)c1	.	-0.19	55*	.	-9
SMILES	Autophagy HCS	Ins promoter up	b-catenin transl	MT stabilizer	Tb hexokinase
CCOc1ccc(Br)cc1CN(CC)CC	.	-0.23	6	.	4
CCOCCCNC(=O)c1ccc2c(c1)N=C(CC)c1cc(Br)ccc1S2	i	-1.2	52*	5	-4
N#CC1=C(N)Oc2cc3ccccc3cc2C1c1cccnc1 (configuration not stated)	i	1.3	-1	56*	-3
Cc1ccc(OC(C)C(=O)N=Nc2c(O)[nH]c3ccc([N+](=O)[O-])cc23)cc1 (configuration not stated)	i	.	-1	16*	-31
CCn1c2ccccc2c2cc(NC(=O)c3cccc([N+](=O)[O-])c3C)ccc21	i	-0.62	-2	14*	-7
COc1cc(Nc2ncnc(N)n2)cc(OC)c1	.	-0.09	0	.	-3
O=C(Nc1ccc(Cl)c(C(F)(F)F)c1)NC1CC2CCCC(C1)N2C1CC1 (configuration not stated)	+	.	.	2	4
COc1ccc(NC2=Nc3ccccc3N3C2=Nc2c(c(C)nn2-c2ccc(C)cc2)C3c2cccnc2)cc1 (configuration not stated)	i	3.1*	.	2	-22
COC(=O)c1[nH]c2c(c1C)C(=O)CC(c1ccc(C)cc1)C2 (configuration not stated)	i	-1.5	2	3	-9
CCC(OC(=O)c1cccs1)C(=O)NCc1ccc2c(c1)OCO2 (configuration not stated)	i	0.29	.	3	0

Assay outcomes as filed in PubChem.
